Calls of active or inactive are those of the source. No cut-off for these calls is given here.

What all share (format): functional
One assay deals with HT-29. The assay is described as follows: Cytotoxicity against human HT-29 cells after 72 hrs by SRB assay. An outline of the steps: (§1)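 Cells seeded at 5 × 10³/well and grown 24 h; one plate per line fixed at this point as T_z reference. Exposure to vehicle or compound for a further 72 h. Wash in PBS, fix 15 min in 1% glutaraldehyde, stain 30 min at rt with 0.4% SRB, rinse in 1% acetic acid, extract into 10 mM trizma base, read A490. NCI algorithm; GI50 interpolated from dose curves.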
(In SRB staining, fixed cells bind dye roughly in proportion to their protein.)

In another assay the test system is A549. The assay is described as follows: Cytotoxicity against human A549 cells after 72 hrs by SRB assay. In short, it runs like this: as §1
Another assay has as its system MDA-MB-231. Description: Cytotoxicity against human MDA-MB-231 cells after 72 hrs by SRB assay. In short, it runs like this: as §1

Broadly, the GI50 is the concentration that inhibits growth by half. For the compound `Cn1cc(C2CC(=O)N=C(N)N2)c2cc(Br)ccc21` (racemic), the GI50 entry in the assay on HT-29, in the assay with A549 and in the assay with MDA-MB-231 was “inactive” throughout.
For the compound `NC1=NCCC(c2c[nH]c3cc(Br)ccc23)N1` (racemic), the GI50 was found to be 21.1 µM in the assay on HT-29 (HT-29, 72 h) and 19.1 µM in the assay on MDA-MB-231 (MDA-MB-231, 72 h). Further, in the assay on A549, the GI50 entry was “inactive”.
Take `CC(=O)/N=C1\NCCC(c2cn(C)c3ccccc23)N1` (racemic): the GI50 in the assay with HT-29 (HT-29, 72 h) worked out at 7.4 µM; in the assay on A549 (A549, 72 h) it was 10.7 µM; in the assay on MDA-MB-231 (MDA-MB-231, 72 h), 14.4 µM.
Regarding `Cn1cc(C2CCN=C(N)N2)c2cc(Br)ccc21` (racemic), the GI50 in the assay with HT-29 (HT-29, 72 h) came to 13.7 µM; in the assay on MDA-MB-231 (MDA-MB-231, 72 h) it was 25.7 µM. The GI50 entry with A549 is “inactive”.
With `Cn1cc(C2CCN=C(N)N2)c2ccccc21` (racemic), the GI50 with HT-29 (HT-29, 72 h) came to 4.29 µM; in the assay with A549 (A549, 72 h), 2.67 µM; in the assay on MDA-MB-231 (MDA-MB-231, 72 h), 1.71 µM.
For the compound `NC1=NCCC(c2c[nH]c3cc(Br)c(Br)cc23)N1` (racemic), the GI50 result in the assay on HT-29, with A549 and in the assay on MDA-MB-231 was “inactive” throughout.
With `CC(=O)/N=C1\NCCC(c2cn(C)c3cc(Br)ccc23)N1` (racemic), the GI50 in the assay on HT-29 (HT-29, 72 h) is 4.3 µM; in the assay with A549 (A549, 72 h), 6.3 µM; in the assay on MDA-MB-231 (MDA-MB-231, 72 h) it was 8.02 µM.
On to `Cn1cc(C2CC(=O)N=C(N)N2)c2ccccc21` (racemic), for which the GI50 result with HT-29, in the assay with A549 and in the assay with MDA-MB-231 was “inactive” each time.
Consider `COn1cc(C2CC(=O)N=C(N)N2)c2cc(Br)c(Br)cc21` (racemic), for which the GI50 result in the assay with HT-29, in the assay with A549 and with MDA-MB-231 was “inactive” in each case.
Consider `COn1cc(C2CC(=O)N=C(N)N2)c2ccccc21` (racemic), for which the GI50 entry in the assay with HT-29, with A549 and in the assay with MDA-MB-231 was “inactive” each time.
As to `NC1=NC(=O)CC(c2c[nH]c3cc(Br)ccc23)N1` (racemic), the GI50 entry in the assay on HT-29, with A549 and with MDA-MB-231 was “inactive” each time.
Take `Cn1cc(C2CCN=C(N)N2)c2ccc(Br)cc21` (racemic): the GI50 with HT-29 (HT-29, 72 h) worked out at 4.56 µM; in the assay on A549 (A549, 72 h) it was 9.11 µM; in the assay on MDA-MB-231 (MDA-MB-231, 72 h), 8.79 µM.
On to `Cn1cc(C2CC(=O)N=C(N)N2)c2ccc(Br)cc21` (racemic), for which the GI50 entry with HT-29 and in the assay on A549 was “inactive” each time. Besides, halving of growth in the assay with MDA-MB-231 (MDA-MB-231, 72 h) (GI50) required 2.86 µM.
Take `CC(=O)/N=C1\NCCC(c2c[nH]c3ccc(Br)cc23)N1` (racemic) [APLICYANIN B]: the GI50 with HT-29 (HT-29, 72 h) worked out at 0.33 µM; with A549 (A549, 72 h), 0.51 µM; with MDA-MB-231 (MDA-MB-231, 72 h), 0.98 µM.
For `NC1=NC(=O)CC(c2c[nH]c3ccc(Br)cc23)N1` (racemic), the GI50 entry in the assay on HT-29, in the assay on A549 and in the assay with MDA-MB-231 was “inactive” each time.
Turning to `CC(=O)/N=C1\NCCC(c2c[nH]c3cc(Br)ccc23)N1` (racemic), the concentration for 50% growth inhibition (GI50) in the assay with HT-29 (HT-29, 72 h) was 2.12 µM; in the assay on A549 (A549, 72 h) it was 6.86 µM; in the assay on MDA-MB-231 (MDA-MB-231, 72 h), 5.67 µM.
The corresponding values for `NC1=NCCC(c2c[nH]c3ccc(Br)cc23)N1` (racemic) [APLICYANIN A] are 0.11 µM, 0.27 µM and 0.27 µM.
In the same order, the values of `CC(=O)/N=C1\NCCC(c2cn(C)c3ccc(Br)cc23)N1` (racemic) are 0.31 µM, 0.43 µM and 0.94 µM.
Consider `COn1cc(C2CCN=C(N)N2)c2ccccc21` (racemic), for which the GI50 result with HT-29, in the assay on A549 and in the assay with MDA-MB-231 was “inactive” each time.
As for `COn1cc(C2CCN=C(N)N2)c2cc(Br)c(Br)cc21` (racemic) [APLICYANIN E], the GI50 entry in the assay with HT-29 and with A549 was “inactive” in each case. Besides, halving of growth with MDA-MB-231 (MDA-MB-231, 72 h) (GI50) required 10.9 µM.

For the origin of these results see ChEMBL document CHEMBL1154620, “Total synthesis and antiproliferative activity screening of (+/-)-aplicyanins A, B and E and related analogues” (2009).
